Active and inactive are the calls of the source. The rule behind the calls is not given here.
Legend:
[1] = target: T1, Receptor-type tyrosine-protein phosphatase C (Homo sapiens, UniProt P08575); test: Inhibition of human CD45 using pNPP as substrate after 5 mins by spectrophotometric plate reader analysis
T1 sequence (P08575 whole entry): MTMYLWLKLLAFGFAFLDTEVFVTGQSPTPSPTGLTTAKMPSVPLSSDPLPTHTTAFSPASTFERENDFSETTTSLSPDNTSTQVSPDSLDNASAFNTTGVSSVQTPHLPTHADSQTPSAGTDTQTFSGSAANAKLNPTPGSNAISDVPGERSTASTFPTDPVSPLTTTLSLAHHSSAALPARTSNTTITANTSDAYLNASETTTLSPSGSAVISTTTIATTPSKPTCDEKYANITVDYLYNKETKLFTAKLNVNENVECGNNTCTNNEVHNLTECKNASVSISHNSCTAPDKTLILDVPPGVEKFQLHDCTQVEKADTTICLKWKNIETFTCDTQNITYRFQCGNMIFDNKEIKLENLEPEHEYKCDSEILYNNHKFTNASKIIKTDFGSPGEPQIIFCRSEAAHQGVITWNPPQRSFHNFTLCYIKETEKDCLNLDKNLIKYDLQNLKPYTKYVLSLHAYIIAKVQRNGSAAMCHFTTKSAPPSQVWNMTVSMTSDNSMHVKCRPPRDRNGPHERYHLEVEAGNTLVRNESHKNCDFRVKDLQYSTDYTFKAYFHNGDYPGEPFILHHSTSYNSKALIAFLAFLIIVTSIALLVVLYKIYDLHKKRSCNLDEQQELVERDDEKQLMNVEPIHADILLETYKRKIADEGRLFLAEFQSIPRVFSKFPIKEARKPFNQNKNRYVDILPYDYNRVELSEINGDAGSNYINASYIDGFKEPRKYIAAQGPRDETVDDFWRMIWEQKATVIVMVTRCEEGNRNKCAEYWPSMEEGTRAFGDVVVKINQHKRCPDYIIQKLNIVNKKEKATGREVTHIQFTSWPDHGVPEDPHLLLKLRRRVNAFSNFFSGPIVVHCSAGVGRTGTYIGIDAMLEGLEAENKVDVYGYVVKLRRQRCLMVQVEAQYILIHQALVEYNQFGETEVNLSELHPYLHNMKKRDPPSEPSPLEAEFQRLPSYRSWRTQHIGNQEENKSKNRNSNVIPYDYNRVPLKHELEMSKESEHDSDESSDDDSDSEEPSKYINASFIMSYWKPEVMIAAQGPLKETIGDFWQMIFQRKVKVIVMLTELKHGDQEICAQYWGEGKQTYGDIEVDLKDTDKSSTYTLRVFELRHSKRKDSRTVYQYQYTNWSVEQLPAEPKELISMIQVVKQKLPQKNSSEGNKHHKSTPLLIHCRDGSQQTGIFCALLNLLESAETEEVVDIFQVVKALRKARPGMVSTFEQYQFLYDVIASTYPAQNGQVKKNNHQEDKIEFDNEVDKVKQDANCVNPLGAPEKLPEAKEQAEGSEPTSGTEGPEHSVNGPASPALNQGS
Outline: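 Enzyme preincubated 5 min at 27 °C with serially diluted inhibitor (from DMSO) in imidazole/NaCl buffer pH 7.0 with 0.01% Triton X-100 and 5 mM DTT. Started with pNPP (500 μM in assay) and read at 405 nm for 20 min. The pNPP KM was measured for each enzyme. Ki from nonlinear regression of substrate–velocity curves at several inhibitor levels; at least duplicate.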

[2] = target: T2, Dual specificity protein phosphatase 10 (Homo sapiens, UniProt Q9Y6W6); test: Inhibition of human MKP5 using DiFMUP as substrate after 5 mins by spectrophotometric plate reader analysis
T2 sequence (Q9Y6W6 whole entry): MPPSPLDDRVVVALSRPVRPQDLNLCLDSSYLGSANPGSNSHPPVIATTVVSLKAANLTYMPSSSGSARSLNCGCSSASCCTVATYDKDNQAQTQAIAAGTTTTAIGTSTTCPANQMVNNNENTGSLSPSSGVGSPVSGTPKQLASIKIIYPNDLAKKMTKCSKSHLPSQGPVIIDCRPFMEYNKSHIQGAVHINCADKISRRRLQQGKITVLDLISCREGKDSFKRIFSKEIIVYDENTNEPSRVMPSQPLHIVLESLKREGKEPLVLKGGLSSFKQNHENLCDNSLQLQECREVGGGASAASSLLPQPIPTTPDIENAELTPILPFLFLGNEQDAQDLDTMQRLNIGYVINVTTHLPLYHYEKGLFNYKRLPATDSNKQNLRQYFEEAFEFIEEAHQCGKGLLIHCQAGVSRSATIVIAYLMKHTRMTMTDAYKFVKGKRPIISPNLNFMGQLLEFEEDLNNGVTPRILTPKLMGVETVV
Outline: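 The […] substrate was DiFMUP. Buffer was Tris-HCl pH 8.0 with Triton X-100 and 5 mM DTT. Inhibitor was preincubated with enzyme for 5 min at 27 °C before adding substrate. Ki from nonlinear regression of initial-rate substrate–velocity data at several inhibitor concentrations; at least duplicate.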

[3] = organism: Homo sapiens; test: Selectivity ratio of Ki for human TC-PTP to Ki for human STEP
Outline: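 STEP, CD45, LAR and TC-PTP used pNPP (500 μM) in imidazole/NaCl pH 7.0 with Triton X-100, read at 405 nm for 20 min. MKP5 used DiFMUP in Tris-HCl pH 8.0. The enzyme's own pNPP KM was used in analysis; ratio of the Ki values.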

[4] = target: T3, Tyrosine-protein phosphatase non-receptor type 5 (Rattus norvegicus) (UniProt P35234); test: Inhibition of STEP in Sprague-Dawley rat embryo primary cortical neurons assessed as phosphorylation of GluN2B at 0.1 to 10 uM after 1 hr by Western blot analysis; conditions: Cerebral cortex neuron
T3 sequence (whole entry): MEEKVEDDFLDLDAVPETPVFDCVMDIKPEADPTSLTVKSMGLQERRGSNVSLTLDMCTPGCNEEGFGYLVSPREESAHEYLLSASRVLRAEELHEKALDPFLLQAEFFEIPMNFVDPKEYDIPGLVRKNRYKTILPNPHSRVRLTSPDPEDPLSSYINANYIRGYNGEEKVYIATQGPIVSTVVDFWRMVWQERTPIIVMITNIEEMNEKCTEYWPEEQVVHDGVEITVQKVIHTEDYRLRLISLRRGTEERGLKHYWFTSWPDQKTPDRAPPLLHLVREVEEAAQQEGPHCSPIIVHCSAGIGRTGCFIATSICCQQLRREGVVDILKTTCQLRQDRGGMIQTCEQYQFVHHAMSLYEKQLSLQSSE
Outline: (§1)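 E18 rat cortical neurons were trypsin-dissociated and plated on poly-D-lysine in Neurobasal with 2% B27, then grown 18–21 days at 37 °C. Compound was added at final 0, 0.1, 1 or 10 μM (0.1% DMSO) for 1 h at 37 °C. Cells were lysed in RIPA with protease/phosphatase inhibitors and protein measured by BCA. Phospho and total proteins were blotted by SDS-PAGE, with antibodies overnight at 4 °C and chemiluminescent detection.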

[5] = target: T3, Tyrosine-protein phosphatase non-receptor type 5 (Rattus norvegicus); test: Inhibition of STEP in Sprague-Dawley rat embryo primary cortical neurons assessed as phosphorylation of ERK1/2 at 0.1 to 10 uM after 1 hr by Western blot analysis; conditions: Cerebral cortex neuron; outline: as §1
[6] = Effective permeability of the compound at pH 7.4 by PAMPA; type: ADME; conditions: read-out: Peff

Compound	Ki [1] [µM]	Ki [2] [µM]	Ratio Ki [3]	inhibition [4]	inhibition [5]	Papp [6] [×10⁻⁶ cm/s]
O=P(O)(O)[C@H](O)c1ccc(-c2cccc([C@@H](O)c3ccc(Cl)c(Cl)c3)c2)cc1	340	340	18	Active	Active	< 0.1
O=P(O)(O)[C@H](O)c1ccc(-c2cccc([C@H](O)c3ccc(Cl)c(Cl)c3)c2)cc1	270	> 500	22	Active	Active	
